Compound activity: PubChem, several laboratories
B2AR ag – agonists of human beta-2 adrenergic receptor inducing internalization | P07550 | Am2.2-beta2AR cells, FAP receptor internalization, flow cytometry | response, % (concentration not given with the values) | hit rate 0.43% among 340,000 | AID 504454;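 active means response above a set limit, near 3 SD of response in nonfluorescent compounds, cut at about 42% in these data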
TAAR1 antag – antagonists of human TAAR1. Q96RJ0. CHO RD-HGA16 TAAR1, Fluo-8 calcium fluorescence, antagonist. inhibition, % at 3 µM. hit rate 1.5% among 360,000. AID 624466;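 active means inhibition above a per-plate cutoff, the mean inhibition of test compounds on that plate plus 3 SD, cut at about 49% in these data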
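Assay system: RD-HGA16 CHO cells with stable hTAAR1 and Gα16 / Reagent: EC80 β-phenethylamine stimulus / Doses: 3 µM, single point / Timing: dye loading 75 min at 37 °C, then 30 min room temperature / Measured by: Fluo-8 intracellular calcium dye fluorescence, real-time kinetic reads / Controls: vehicle wells and EC80 agonist wells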
HTR2A ag – activates the mouse 5-HT2A serotonin receptor | CHO-K1 mHTR2A beta-arrestin complementation, luminescence; percent of 30 µM serotonin response | activation, % at 7.6 µM | hit rate 0.66% among 360,000 | AID 624169;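 active means activation above a run cutoff, the mean activation of all tested compounds plus 3 SD, cut at about 14% in these data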
MC4R barr agon – activates human MC4R beta-arrestin recruitment | P32245 | activation, % at 8.9 µM | U2OS MC4R beta-arrestin complementation, luminescence; percent of melanotan II response, DMSO zero | hit rate 0.98% among 360,000;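 active means activation above a per-plate cutoff, the mean activation of sample wells on that plate plus 3 SD, cut at about 8% in these data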
Target sequence (P32245 whole entry, looked up): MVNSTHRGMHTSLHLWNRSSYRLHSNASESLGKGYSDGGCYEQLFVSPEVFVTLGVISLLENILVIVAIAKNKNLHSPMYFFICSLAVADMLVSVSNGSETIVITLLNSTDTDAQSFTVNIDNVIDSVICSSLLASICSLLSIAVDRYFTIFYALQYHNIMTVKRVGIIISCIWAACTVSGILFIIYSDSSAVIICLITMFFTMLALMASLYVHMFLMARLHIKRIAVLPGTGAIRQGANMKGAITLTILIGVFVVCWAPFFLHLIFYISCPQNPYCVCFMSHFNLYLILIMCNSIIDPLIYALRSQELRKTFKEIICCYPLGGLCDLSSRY
MC4R antagonist – antagonists of human melanocortin 4 receptor (MC4R); P32245; MC4R-expressing cells, MTII-stimulated cAMP, LANCE TR-FRET; inhibition, % at 6.5 µM; hit rate 0.48% among 360,000; AID 540295;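 active means inhibition above its plate's cutoff, the mean of tested wells on that plate plus 3 SD, cut at about 29% in these data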
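Material: U2OS-MC4R stable cell line | Reagent: Melanotan II challenge after compound preincubation | Doses: One concentration, 6.5 µM nominal | Incubation: 30-min compound preincubation, 1-h Melanotan II challenge, 1-h detection, room temperature | Signal: TR-FRET cAMP assay | Replicates: One well per compound, no replicates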
TAAR1 ag – agonists of human TAAR1; CHO RD-HGA16 TAAR1, Fluo-8 calcium fluorescence; vehicle wells 0%, saturating PEA agonist 100%; activation, % at 3 µM; hit rate 0.99% among 360,000;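 active means activation above the mean activation of all test compounds in the run plus 3 SD, cut at about 38% in these data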
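test system = CHO RD-HGA16 cells carrying human TAAR1 plus Gα16 | schedule = 17-24 h seeding, 75 min 37 °C dye, 30 min RT | compound dosing = 3 µM single concentration | control set = DMSO and PEA EC100 | replicates = n 1 | signal = Fluo-8 fluorescence, 5 s baseline then 140 s kinetic read | measure = percent activation vs PEA EC100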
Numbers stand for hits. Most compounds without a hit are left out; they make up all but 4.3% or so of the library.

Screening COc1ccccc1NC(=O)COc1ccc(C(=O)NC2CCCc3ccccc32)cc1OC (configuration not stated) returned B2AR ag inactive, TAAR1 antag inactive, HTR2A ag inactive, MC4R barr agon 8.5, MC4R antagonist inactive and TAAR1 ag inactive.
For O=C(C1=NN(c2ccccc2)C2C(=O)N(c3ccccc3Cl)C(=O)C12)c1ccccc1 (configuration not stated) the results were B2AR ag inactive, TAAR1 antag inactive, HTR2A ag inactive, MC4R barr agon 9.1, MC4R antagonist inactive and TAAR1 ag inactive.
`N#C/C(=C\c1ccc[nH]1)C(=O)Nc1ccccc1[N+](=O)[O-]` gave B2AR ag inactive, TAAR1 antag inactive, HTR2A ag inactive, MC4R barr agon inactive, MC4R antagonist inactive and TAAR1 ag inactive.
CC(c1nc2ccccc2[nH]1)N(C(=O)Cc1csc2ccccc12)c1cccnc1 (configuration not stated) was read as TAAR1 antag inactive, HTR2A ag inactive and TAAR1 ag inactive.
For COc1cccc(/C=C/C(=O)OCC(=O)c2c[nH]c3ccccc23)c1OC the results were B2AR ag inactive, TAAR1 antag 54, HTR2A ag inactive, MC4R barr agon inactive, MC4R antagonist inactive and TAAR1 ag inactive.
`Cc1ccc(C)c(N2CCN(C(=O)C3CCCN(c4ncnc5c4nc4n5CCCCC4)C3)CC2)c1` (configuration not stated) gave B2AR ag inactive, TAAR1 antag inactive, HTR2A ag inactive, MC4R barr agon inactive, MC4R antagonist inactive and TAAR1 ag inactive.
For N#CC1=C(N)SC(N)=C(C#N)C1Cc1ccccc1 the results were B2AR ag inactive, TAAR1 antag inactive, HTR2A ag inactive, MC4R barr agon inactive, MC4R antagonist inactive and TAAR1 ag 43.
CC(C)(C)S(=O)N1C[C@@H]2CC(=O)C=C2[C@H]1CCO (some centres not stated) was read as TAAR1 antag inactive and TAAR1 ag inactive.
Screening COc1ccc(NC(=O)c2ccc(NC(=O)CCS(=O)(=O)c3cccs3)cc2)cc1 returned B2AR ag inactive, TAAR1 antag 53, HTR2A ag inactive, MC4R barr agon inactive, MC4R antagonist inactive and TAAR1 ag inactive.
Screening CC(C)(C)c1ccc(C(=O)NCCC(=O)N2CCN(c3ncccn3)CC2)cc1 returned B2AR ag inactive, TAAR1 antag inactive, HTR2A ag 17.1, MC4R barr agon inactive, MC4R antagonist inactive and TAAR1 ag inactive.
`N/C(Cc1ccc(Cl)c(Cl)c1)=N\OC(=O)c1cccs1` gave B2AR ag inactive, TAAR1 antag inactive, HTR2A ag inactive, MC4R barr agon 8.6, MC4R antagonist inactive and TAAR1 ag inactive.
`O=C(CNC(=O)c1nc[nH]c1C(=O)N1CCc2ccccc2C1)OCc1ccccc1` gave B2AR ag inactive, TAAR1 antag 62, HTR2A ag inactive, MC4R barr agon inactive, MC4R antagonist inactive and TAAR1 ag inactive.
O=C(c1ccc(Cl)c(S(=O)(=O)N2CCOCC2)c1)N1CCN(c2ccccc2)CC1 was read as B2AR ag inactive, TAAR1 antag inactive, HTR2A ag inactive, MC4R barr agon inactive, MC4R antagonist inactive and TAAR1 ag inactive.
For Cc1c(C)c2c(OCC(=O)Nc3ccc(CCO)cc3)cc3c(c2oc1=O)CCC(C)(C)O3 the results were B2AR ag inactive, TAAR1 antag 51, HTR2A ag inactive, MC4R barr agon inactive, MC4R antagonist inactive and TAAR1 ag inactive.
Screening O=C(NCCOc1ccccc1Cl)C(=O)NCCOc1ccccc1Cl returned B2AR ag inactive, TAAR1 antag inactive, HTR2A ag inactive, MC4R barr agon inactive, MC4R antagonist inactive and TAAR1 ag inactive.
COc1ccc(-c2n[nH]c(C)c2-c2ccc(Cl)cc2)c(O)c1 was read as B2AR ag inactive, TAAR1 antag inactive, HTR2A ag inactive, MC4R barr agon 9.1, MC4R antagonist inactive and TAAR1 ag inactive.
`COc1ccc(C(=O)C2CCCN(C(=O)c3cc(C4CC4)[nH]n3)C2)c(C)c1` (configuration not stated) gave B2AR ag inactive, TAAR1 antag inactive, HTR2A ag inactive, MC4R barr agon inactive, MC4R antagonist inactive and TAAR1 ag inactive.
NC(=S)N/N=C/c1ccc2cccc(OCc3ccccc3)c2n1 was read as B2AR ag inactive, TAAR1 antag inactive, HTR2A ag inactive, MC4R barr agon inactive, MC4R antagonist inactive and TAAR1 ag inactive.
